Test results as given in ChEMBL document CHEMBL3856206, “Nitroimidazole carboxamides as antiparasitic agents targeting Giardia lamblia, Entamoeba histolytica and Trichomonas vaginalis” (Eur J Med Chem, 2016).
The source made the active and inactive calls. The rule behind the calls is not given here.

Tests used:
[1] = Selectivity index, ratio of CC50 for human HepG2 cells to EC50 for metronidazole sensitive Giardia lamblia WB trophozoites
[2] = Selectivity index, ratio of CC50 for HEK293 cells to EC50 for metronidazole sensitive Giardia lamblia WB trophozoites
Entamoeba histolytica [3] = experiment: Potency index, ratio of metronidazole EC50 to compound EC50 for metronidazole sensitive Entamoeba histolytica HM-1:IMSS trophozoites; assay type: functional
Giardia intestinalis [4] = experiment: Potency index, ratio of metronidazole EC50 to compound EC50 for metronidazole resistant Giardia lamblia 713M3 trophozoites; assay type: functional, Giardia duodenalis
[5] = Metabolic stability in human liver microsomes assessed as compound remaining at 5 uM after 2 hrs in presence of NADPH by LC/MS/MS analysis; assay type: ADME; conditions: read-out: Stability
Giardia intestinalis [6] = experiment: Potency index, ratio of metronidazole EC50 to compound EC50 for metronidazole sensitive Giardia lamblia WB trophozoites; assay type: functional, Giardia duodenalis
Giardia intestinalis [7] = experiment: Antiparasitic activity against metronidazole sensitive Giardia lamblia WB trophozoites assessed as morphological alterations at 3 times EC50 after 48 hrs under anaerobic conditions by phase contrast microscopic analysis; assay type: functional; conditions: Giardia duodenalis
[8] = Protein binding in human plasma at 5 uM after 30 min by ultrafiltration method; assay type: ADME, cell-free; conditions: 0.5 h
[9] = Cytotoxicity against human HepG2 cells assessed as cell growth inhibition after 24 hrs by resazurin assay; assay type: toxicity, cell-based
Method in brief: (§1)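 HEK293 (3000/well) and HepG2 (5000/well) cells cultured 24 h in DMEM with 10% FBS at 37 °C, 5% CO2. Compound dilution series added, top concentration 100 μM, 0.5% final DMSO, for 24 h. Then 5 μM resazurin added for 2 h at 37 °C. 1% Triton X-100 served as the lysis control.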

[10] = Antiparasitic activity against metronidazole sensitive Clostridium difficile 630 ATCC BAA-1382 after 24 hrs by broth microdilution method; assay type: functional, Clostridioides difficile 630; conditions: Clostridioides difficile, ATCC BAA-1382, 24 h
Method in brief: (§2)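 C. difficile 630 and NAP1/027 grown anaerobically overnight in BHIS at 37 °C, diluted 40-fold, grown ~4.5 h to mid-log (OD600 0.4–0.6). Final inoculum 5 × 10^5 CFU/mL in BHIS against two-fold dilutions, 64 to 0.03 μg/mL, 3% maximum DMSO, in pre-reduced plates (5% H2, 10% CO2, 85% N2). Incubated 24 h at 37 °C. MIC is the lowest concentration without visible growth. Median of replicates reported.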

Entamoeba histolytica [11] = experiment: Antiparasitic activity against metronidazole sensitive Entamoeba histolytica HM-1:IMSS trophozoites after 24 to 48 hrs under anaerobic conditions by Celltiter-Glo assay; assay type: functional
Method in brief: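 Axenic log-phase trophozoites in TYI-S-33 with penicillin and streptomycin, 5000 parasites per well. Tested over a final 8-point three-fold series, 0.01–25 μM. Incubated 24–48 h at 37 °C in anaerobe gas pouches. Viable cells measured by ATP bioluminescence (CellTiter-Glo) in triplicate to give EC50.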

Clostridioides difficile = experiment: Antiparasitic activity against Clostridium difficile NAP1/027 ATCC BAA-1803 after 24 hrs by broth microdilution method; assay type: functional; conditions: NAP1/027 ATCC BAA-1803, 24 h; method in brief: as §2
[12] = Cytotoxicity against HEK293 cells assessed as cell growth inhibition after 24 hrs by resazurin assay; assay type: toxicity, cell-based; conditions: human; method in brief: as §1

Row | SMILES | Ratio CC50/EC50 [1] | Ratio CC50/EC50 [2] | further results
1 | NC(=O)c1nc([N+](=O)[O-])cn1Cc1cccc(OC(F)(F)F)c1 | >12 | >12 | 
2 | NNC(=O)c1nc([N+](=O)[O-])cn1Cc1ccc(OC(F)(F)F)cc1 | >13 | >13 | 
3 | CN(C)C(=O)c1ncc([N+](=O)[O-])[nH]1 | >12 | >12 | Ratio EC50 (Entamoeba histolytica [3]): 2 - 3
4 | CC(NC(=O)c1ncc([N+](=O)[O-])n1C)c1ccc(F)cc1 (stereo unspecified) | >34 | >34 | Ratio EC50 (Giardia intestinalis [4]): 3 - 12
5 | CN(C)C(=O)c1nc([N+](=O)[O-])cn1Cc1ccc(OC(F)(F)F)cc1 | >37 | >37 | 
6 | O=C(c1ncc([N+](=O)[O-])[nH]1)N1CCOCC1 | >11 | >11 | remaining at 2 h, 5 µM [5]: 100%
7 | Cn1c([N+](=O)[O-])cnc1C(=O)N1CCOCC1 | >63 | >63 | remaining at 2 h, 5 µM [5]: 97%; Ratio EC50 (Giardia intestinalis [6]): 4
8 | CCOC(=O)c1nc([N+](=O)[O-])cn1Cc1ccc(OC(F)(F)F)cc1 | >17 | >17 | 
9 | NC(=O)c1nc([N+](=O)[O-])cn1Cc1ccc(OC(F)(F)F)cc1 | >22 | >22 | 
10 | Cc1ncc([N+](=O)[O-])n1CCO [METRONIDAZOLE] |  |  | remaining at 2 h, 5 µM [5]: 100%
11 | O=C(NCc1ccc(OC(F)(F)F)cc1)c1ncc([N+](=O)[O-])[nH]1 |  | >500 | 
12 | Cn1c([N+](=O)[O-])cnc1C(=O)NCc1ccc(F)cc1 | >29 | >29 | remaining at 2 h, 5 µM [5]: 88%
13 | CNC(=O)c1ncc([N+](=O)[O-])[nH]1 | >10 | >10 | 
14 | O=C(c1ncc([N+](=O)[O-])[nH]1)N1CCCC1 | >29 | >29 | 
15 | O=C(NO)c1nc([N+](=O)[O-])cn1Cc1ccc(OC(F)(F)F)cc1 | >20 |  | 
16 | Cn1c([N+](=O)[O-])cnc1C(=O)NC1CCCCC1 | >20 | >20 | Ratio EC50 (Giardia intestinalis [4]): 3 - 12

Row | SMILES | Ratio CC50/EC50 [1] | Ratio CC50/EC50 [2] | further results
17 | O=C(NCc1cccc(OC(F)(F)F)c1)c1ncc([N+](=O)[O-])[nH]1 | >500 | >500 | 
18 | Cn1c([N+](=O)[O-])cnc1C(=O)NC1CC1 | >29 | >29 | 
19 | CC(NC(=O)c1ncc([N+](=O)[O-])[nH]1)c1ccc(F)cc1 (stereo unspecified) | >250 | >250 | Ratio EC50 (Entamoeba histolytica [3]): 2 - 3
20 | CNC(=O)c1nc([N+](=O)[O-])cn1Cc1ccc(OC(F)(F)F)cc1 | >29 | >29 | 
21 | CN(CCO)C(=O)c1ncc([N+](=O)[O-])[nH]1 | >4 | >4 | 
22 | O=C(NCc1ccc(F)cc1)c1ncc([N+](=O)[O-])[nH]1 | >250 | >250 | Activity (Giardia intestinalis [7]): Active; remaining at 2 h, 5 µM [5]: 94%; PPB [8]: > 99%
23 | NC(=O)c1nc([N+](=O)[O-])cn1Cc1ccccn1 | >3.7 | >3.7 | 
24 | O=C(NC1CC1)c1ncc([N+](=O)[O-])[nH]1 | >20 | >20 | 
25 | Cc1ccc(CCNC(=O)c2ncc([N+](=O)[O-])n2C)cc1 | >36 | >36 | 
26 | O=C(NC1CCCCC1)c1ncc([N+](=O)[O-])[nH]1 | >167 | >167 | Ratio EC50 (Entamoeba histolytica [3]): 2 - 3
27 | NC(=O)c1nc([N+](=O)[O-])cn1CC1CC1 |  |  | CC50 at 24 h [9]: > 100 µM; MIC [10]: > 64 µg/mL; EC50 (Entamoeba histolytica [11]; read-out: EC50): > 50 µM; EC50 (Entamoeba histolytica [11]; read-out: pEC50 (converted)): > 50.1 µM; MIC (Clostridioides difficile): > 64 µg/mL; CC50 at 24 h [12]: > 100 µM
28 | Cn1c([N+](=O)[O-])cnc1C(=O)NCc1ccccn1 | >63 | >63 | Ratio EC50 (Giardia intestinalis [4]): 3 - 12; Ratio EC50 (Giardia intestinalis [6]): 4
29 | O=C(NCc1ccccn1)c1ncc([N+](=O)[O-])[nH]1 | >14 | >14 | 
30 | CN(C)C(=O)c1ncc([N+](=O)[O-])n1C | >42 | >42 | 
31 | Cn1c([N+](=O)[O-])cnc1C(=O)N1CCCC1 | >34 | >34 | Ratio EC50 (Giardia intestinalis [4]): 3 - 12
32 | Cc1ccc(CCNC(=O)c2ncc([N+](=O)[O-])[nH]2)cc1 | >1000 | >1000 | Ratio EC50 (Entamoeba histolytica [3]): 2 - 3
